PubChem BioAssay AID504588 (Broad Institute, 2011)

The molecules below were run on U2OS HRE-luciferase reporter, luminescence (assay: hypoxia response element transcription activators – U2OS cells, luminescence, dry powder, set 10, dose response (AID 504588)).
In short: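 Test system: U2OS cells with stable 3×HRE-luciferase reporter; amount: 6,000 cells per well; dosing: dose series in 3-fold dilution steps; timing: 24 h compound exposure at 37 °C, 5% CO2, 21% O2; signal: Steady-Glo luminescence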

Row | Compound | AC40 [nM]
1 | Clc1cccc(CNc2nc(-c3ccccn3)nnc2-c2ccccc2)c1 | 1310
2 | c1ccc(-c2ccc(CNc3nc(-c4ccccn4)nnc3-c3ccccc3)cc2)cc1 | 360
3 | c1ccc(-c2cccc(CNc3nc(-c4ccccn4)nnc3-c3ccccc3)c2)cc1 | 721
4 | CC(C)(C)CCNc1nc(-c2ccccn2)nnc1-c1ccccc1 | 940
5 | c1ccc(CCNc2nc(-c3ccccn3)nnc2-c2ccccc2)cc1 | 2520
6 | CC(C)(C)c1ccc(CNc2nc(-c3ccccn3)nnc2-c2ccccc2)cc1 | 447
